Experimental findings from PMC6511231 (Cell reports, 2018) are described below.

One assay addresses human LIN28ΔF73A (Homo sapiens, UniProt Q9H9Z2, F73A). Put plainly: Competition / dose-response fluorescence polarization assay with LIN28ΔF73A. Type of assay: binding. Conditions: preE-let-7f, preE-let-7a, preE-let-7d, preE-let-7g. In a few lines:
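Recombinant human LIN28ΔF73A (150 nM in the screening master mix; set at the FP-titration Kd for competition) was mixed with 2 nM FAM-labelled preE-let-7 probe (let-7f, -7a, -7d or -7g) in buffer M (100 mM NaCl, 20 mM Tris-HCl pH 7.0, 5 mM MgCl2, 10% glycerol, 5 mM DTT, 0.1% NP-40). Test compound was dispensed at 12 concentrations, 50 μM–20 nM. IC50 came from a 1:1 inhibition fit; each assay was run at least twice.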
(In fluorescence polarisation assays a small probe gives low polarisation when free and higher when bound to something large.)

The next assay relates to preE-let-7f. Put plainly: Saturation transfer difference spectroscopy, preE-let-7f. In kind it is binding, human. The note with it: preE-let-7f alone.
Assay [1] has as its target human LIN28Δ:preE-let-7f complex (Homo sapiens, UniProt Q9H9Z2). Nature of the assay: Differential scanning fluorimetry. Type of assay: binding. Conditions: SYPRO Orange; 63°C without compound. A general note: DSF heats the sample and reads unfolding from a dye or from intrinsic fluorescence.
Assay [2] deals with HeLa control cells expressing GFP and not LIN28. Nature of the assay: let-7-sensitive dual luciferase reporter assay, GFP control cells. In kind it is cell-based, human. The note with it: up to 100 μM. In a few lines:
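HeLa cells were retrovirally transduced with FLAG-GFP (or LIN28) cDNA, puromycin-selected and single-cell cloned. They were then lentivirally given an 8×let-7-site Renilla/HSV-TK firefly cassette and selected with G418 as polyclonal populations. Cells were exposed to up to 100 μM test compound, lysed, and read for dual luciferase with firefly as internal control. Values were normalised to blanks.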

The subject of a further assay is DKO+A mESCs. Nature of the assay: qPCR of let-7 species in DKO+A mESCs. Type of assay: cell-based, mouse. The note with it: 100 μM, 48 hr, LIF/2i culture, vs vehicle. In a few lines: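 K562 leukaemia cells, or DKO+A mESCs (Lin28a/Lin28b double-knockout re-expressing wild-type LIN28A, in LIF/2i), were treated 48 hr with 100 μM test compound or vehicle. Total RNA was isolated with TRIzol and cDNA made with the miScript system. Mature and precursor microRNAs were quantified with specific primer assays relative to U6; n = 6 over two independent experiments.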
In general terms: Quantitative PCR measures a nucleic acid by following its amplification.

human LIN28ΔF73A, sequence (Q9H9Z2 16-187 F73A): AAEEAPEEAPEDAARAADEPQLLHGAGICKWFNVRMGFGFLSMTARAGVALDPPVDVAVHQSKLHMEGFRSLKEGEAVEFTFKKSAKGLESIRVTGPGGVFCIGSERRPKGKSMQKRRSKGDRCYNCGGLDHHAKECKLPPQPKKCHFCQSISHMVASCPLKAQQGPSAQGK
human LIN28Δ:preE-let-7f complex, sequence (Q9H9Z2 16-187, stated change not applied, one chain of several): as the sequence (Q9H9Z2 16-187 F73A) above, with A58F counted along it

As to `CCOc1cccc2c1N[C@@H](c1ccc(C(=O)O)cc1)[C@H]1CC=C[C@@H]21` [LI71], the “IC50s with four let-7 pre-elements” value at human LIN28ΔF73A is on record as “all within the low micromolar range”. Further, the “Saturation transfer difference peaks” value in the assay with preE-let-7f is given as “but not preE-let-7f”. In addition, the “Melting temperature of LIN28Δ:preE-let-7f complex with compound” value in assay [1] was 60 °C. Further, in assay [2], the “Relative Renilla luciferase activity” value is given as “did not show an effect”. In addition, in the assay on DKO+A mESCs, the “Mature let-7 species” value is recorded as “increased levels of mature let-7 species”.
